Results published in ChEMBL document CHEMBL1147196, “Chemotherapy of leishmaniasis. Part V: Synthesis and in vitro bioevaluation of novel pyridinone derivatives” (Eur J Med Chem, 2007).
In brackets after ≈: the same amount, converted by molar mass. Activity calls are given as the source filed them. The calls are words filed in the database; no cut-off is given here.

Legend:
Leishmania donovani [1] = assay: Antipromastigote activity against Leishmania donovani MHOM IN/Dd8 assessed as luciferase activity after 72 hrs; type: functional, organism-based; conditions: for IC50 / IC90: MHOM IN/Dd8, 72 h
Method in brief: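 Firefly-luciferase-transfected promastigotes kept in medium 199 + 10% FCS, penicillin/streptomycin, G418 selection. Late-log cells seeded 5 × 10^5/well, 72 h with serial dilutions (2.5–50 mg/ml as printed) in DMSO; DMSO dilution controls. Aliquot mixed 1:1 with Steady-Glo, luminescence (RLU). % inhibition = (N−n)/N × 100 vs untreated control; IC50 by probit analysis.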

Leishmania donovani [2] = assay: Antiamastigote activity against Leishmania donovani MHOM IN/Dd8 in mouse J-774A.1 cells by luciferase reporter gene assay after 72 hrs; type: functional, organism-based, J774.A1; conditions: for IC50: Leishmania donovani, MHOM IN/Dd8, J774.A1, 72 h
Method in brief: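 J-774A.1 mouse macrophages seeded 5 × 10^4 cells/well in RPMI-1640 + 10% FCS, 37 °C, CO2; after 24 h infected with stationary-phase luciferase-expressing promastigotes (2.5 × 10^5/well). Test material added in fresh complete medium (2.5–50 mg/ml range as printed), 72 h, 37 °C. Medium removed, PBS plus Steady-Glo, luminescence read. Inhibition vs untreated control RLU; IC50 by probit analysis.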

| Compound | IC50 (Leishmania donovani [1]) [µg/mL] | IC90 (Leishmania donovani [1]) [µg/mL] | IC90 (Leishmania donovani [2]) [µg/mL] | IC50 (Leishmania donovani [2]) [µg/mL] | Activity (Leishmania donovani [1]) |
| --- | --- | --- | --- | --- | --- |
| Cc1occc(=O)c1OCCCCCOc1c(C)n(-c2ccc(Cl)cc2)ccc1=O | 15.7 (≈ 36.5 µM) | 38.7 (≈ 90.1 µM) |  |  |  |
| Cc1cccc(C)c1-n1ccc(=O)c(OCCCCCOc2c(C)occc2=O)c1C | 17.9 (≈ 42.2 µM) | 57.9 (≈ 137 µM) |  |  |  |
| Cc1cccc(-n2ccc(=O)c(OCCCCCOc3c(C)n(-c4cccc(C)c4C)ccc3=O)c2C)c1C | 7.37 (≈ 14 µM) | 19.1 (≈ 36.2 µM) | 42.3 (≈ 80.3 µM) | 8.57 (≈ 16.3 µM) |  |
| Cc1occc(=O)c1OCCCCCOc1c(C)occc1=O | 18.7 (≈ 58.3 µM) | 122 (≈ 382 µM) | 112.99 (≈ 353 µM) | 12.9 (≈ 40.2 µM) |  |
| COc1ccccc1-n1ccc(=O)c(OCCCCCOc2c(C)occc2=O)c1C | 4.04 (≈ 9.5 µM) | 13.3 (≈ 31.3 µM) | 38.08 (≈ 89.5 µM) | 5.32 (≈ 12.5 µM) |  |
| CCCCCCCCCCCCCCCCOP(=O)([O-])OCC[N+](C)(C)C [MILTEFOSINE] |  |  | 107.51 (≈ 264 µM) | 33.9 (≈ 83.2 µM) |  |
| Cc1c(OCCCCCOc2c(C)n(Cc3ccccc3)ccc2=O)c(=O)ccn1Cc1ccccc1 | 9.98 (≈ 20 µM) | 29.3 (≈ 58.7 µM) | 99.48 (≈ 200 µM) | 13.2 (≈ 26.4 µM) |  |
| Cc1c(OCCCCCOc2c(C)n(C3CCCCC3)ccc2=O)c(=O)ccn1C1CCCCC1 | 4.57 (≈ 9.47 µM) | 18.6 (≈ 38.6 µM) | 62.23 (≈ 129 µM) | 22.8 (≈ 47.2 µM) |  |
| COc1ccc(-n2ccc(=O)c(OCCCCCOc3c(C)n(-c4ccc(OC)cc4)ccc3=O)c2C)cc1 | 12.6 (≈ 23.7 µM) | 43.8 (≈ 82.5 µM) |  |  |  |
| N=C(N)c1ccc(OCCCCCOc2ccc(C(=N)N)cc2)cc1 [PENTAMIDINE] | 0.58 (≈ 1.7 µM) | 0.88 (≈ 2.58 µM) |  |  |  |
| Cc1occc(=O)c1OCCCCCOc1c(C)n(-c2ccc(F)cc2)ccc1=O | 43.6 (≈ 105 µM) | 856 (≈ 2070 µM) |  |  |  |
| Cc1occc(=O)c1OCCCCCOc1c(C)n(-c2ccc([N+](=O)[O-])cc2)ccc1=O | 5.75 (≈ 13.1 µM) | 20.2 (≈ 45.9 µM) | 28.58 (≈ 64.9 µM) | 6.15 (≈ 14 µM) |  |

The next lines start with the values.

| IC50 (Leishmania donovani [1]) [µg/mL] | IC90 (Leishmania donovani [1]) [µg/mL] | IC90 (Leishmania donovani [2]) [µg/mL] | IC50 (Leishmania donovani [2]) [µg/mL] | Activity (Leishmania donovani [1]) | Compound |
| --- | --- | --- | --- | --- | --- |
| 13.5 (≈ 33.1 µM) | 47.9 (≈ 117 µM) |  |  |  | Cc1occc(=O)c1OCCCCCOc1c(C)n(Cc2ccccc2)ccc1=O |
|  |  | 0.1571 (≈ 0.17 µM) | 0.00646 (≈ 0.00699 µM) |  | C[C@@H]1[C@H](O)[C@@H](C)/C=C/C=C/C=C/C=C/C=C/C=C/C=C/[C@H](O[C@@H]2O[C@H](C)[C@@H](O)[C@H](N)[C@@H]2O)C[C@@H]2O[C@](O)(C[C@@H](O)C[C@@H](O)[C@H](O)CC[C@@H](O)C[C@@H](O)CC(=O)O[C@H]1C)C[C@H](O)[C@H]2C(=O)O [AMPHOTERICIN B] |
| 22.7 (≈ 48.2 µM) | 49.8 (≈ 106 µM) |  |  |  | Cc1c(OCCCCCOc2c(C)n(-c3ccccc3)ccc2=O)c(=O)ccn1-c1ccccc1 |
|  |  |  |  | inactive | Cc1c(OCCCCCOc2c(C)n(-c3ccc(F)cc3)ccc2=O)c(=O)ccn1-c1ccc(F)cc1 |
| 4.59 (≈ 11.4 µM) | 10.7 (≈ 26.6 µM) | 102.89 (≈ 256 µM) | 24 (≈ 59.8 µM) |  | Cc1occc(=O)c1OCCCCCOc1c(C)n(C2CCCCC2)ccc1=O |
| 6.91 (≈ 13.1 µM) | 12.5 (≈ 23.7 µM) | 48.43 (≈ 92 µM) | 9.64 (≈ 18.3 µM) |  | Cc1cccc(C)c1-n1ccc(=O)c(OCCCCCOc2c(C)n(-c3c(C)cccc3C)ccc2=O)c1C |
